In BindingDB's records for doi:10.1021/acs.jmedchem.8b00139 (University Park Nottingham, 2018):

Biological target: P2Y purinoceptor 2 (Homo sapiens, UniProt P41231)
Assay: Displacement of (E)-2-((5-(7-Chloro-2-((3-((2-(6-(3-(5,5-difluoro-7,9-dimethyl-5H-5-lambda4,6-lambda4-dipyrrolo[1,2-c:2,1-f ][1,3,2]diazaborinin-3-yl)-propanamido)hexanamido)ethyl)amino)-3-oxopropyl)amino)-4Hbenzo[5,6]cyclohepta[1,2-d]thiazol-4-yl)-2-oxo-4-thioxo-3,4-dihydropyrimidin-1(2H)-yl)methyl)-N-(1H-tetrazol-5-yl)thiazole-4-carboxamide from human N-terminal NLuc-tagged P2Y2R expressed in human 1321N1 cells incubated for 1 hr by furimazine-based NanoBRET assay
Method in brief: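 Competition binding in 1321N1 cells expressing N-terminal NanoLuc-hP2Y2R. The fluorescent tracer was used at 1 µM (or the bodipy A tracer at 100 nM) against increasing concentrations of unlabeled ligand. After furimazine addition the BRET signal was read and pKi estimated; mean ± SEM of separate experiments.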

Chain of P2Y purinoceptor 2 (P41231 whole entry): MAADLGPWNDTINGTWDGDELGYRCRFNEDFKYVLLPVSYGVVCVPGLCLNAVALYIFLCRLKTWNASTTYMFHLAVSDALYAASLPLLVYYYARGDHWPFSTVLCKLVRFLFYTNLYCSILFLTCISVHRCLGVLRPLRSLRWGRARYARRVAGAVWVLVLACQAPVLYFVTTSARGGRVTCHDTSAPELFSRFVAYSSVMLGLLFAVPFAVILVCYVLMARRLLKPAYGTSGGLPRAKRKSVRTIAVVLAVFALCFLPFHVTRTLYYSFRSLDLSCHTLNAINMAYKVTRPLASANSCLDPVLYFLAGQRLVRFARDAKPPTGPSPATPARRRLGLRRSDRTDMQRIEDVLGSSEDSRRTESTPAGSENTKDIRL

CCOCCNc1nc2c(s1)C=Cc1cc(Cl)ccc1[C@@H]2c1cn(C)c(=O)[nH]c1=S
Ki: 5250 nM

CCOCCNc1nc2c(s1)C=Cc1cc(Cl)ccc1[C@H]2c1cn(C)c(=O)[nH]c1=S
Ki: 275 nM
